For eight compounds, IC50 and ED50 results are on record in ChEMBL document CHEMBL1131020, “Synthesis of 7,8-(methylenedioxy)-1-phenyl-3,5-dihydro-4H-2, 3-benzodiazepin-4-ones as novel and potent noncompetitive AMPA receptor antagonists” (J Med Chem, 1998).

For one experiment, the species on record is Rattus norvegicus. The experiment can be described thus: In vitro inhibition of AMPA activated current in xenopus oocytes expressing rat cerebral cortex poly(A)+ RNA. The class given is functional. Summed up:
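Two-electrode voltage clamp, holding -70 mV, of Xenopus oocytes injected with ~25 ng rat cerebral cortex poly(A)+ RNA, superfused in Ringer. Baseline current from 10 μM AMPA. Antagonist at increasing concentrations preapplied ~30 s, then coapplied with 10 μM AMPA. IC50 from four-parameter logistic fit to pooled data of 3–4 experiments, mean ± SEM.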

In a further experiment the test system is Mus musculus. The experiment can be described thus: In vivo anticonvulsant activity in mouse determined by maximum electroshock induced seizure (MES) assay. The class given is functional. The method in brief:
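Male NSA mice; compound in 10% Tween-80/water, iv, 5 min before test. Corneal electrodes deliver 50 mA, 60 pulses/s, 0.8-ms pulse width, 1-s d.c. Protection means no tonic hindlimb extension >90° within 30 s. Screened at 10 mg/kg (n = 8), then 4–5 doses (n = 15–24/dose). ED50 with 95% CI by Litchfield–Wilcoxon.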

Compound `CC1=NN=C(c2ccc(N)cc2)c2cc3c(cc2C1)OCO3` [GYKI-52466] had an IC50 in the experiment listed under Rattus norvegicus of 6.9 µM. This compound yielded a 50% effective dose (ED50) in the experiment on Mus musculus of 4.6 mg/kg.
On the same counts, the results for `O=C1Cc2cc3c(cc2C(c2ccc(F)cc2)=NN1)OCO3` are 62 µM and above 10 mg/kg.
As to `COc1ccc(C2=NNC(=O)Cc3cc4c(cc32)OCO4)cc1`, in the experiment filed under Rattus norvegicus, the IC50 amounted to 23 µM.
Compound `Nc1ccc(C2=NNC(=O)Cc3cc4c(cc32)OCO4)cc1` displayed an IC50 in the experiment listed under Rattus norvegicus of 2.7 µM. For the same compound, the 50% effective dose (ED50) in the experiment on Mus musculus was 2.8 mg/kg.
On to `COc1cc2c(cc1OC)C(c1ccc(N)cc1)=NNC(=O)C2`, for which the IC50 in the experiment filed under Rattus norvegicus worked out at 180 µM. Besides, in the experiment on Mus musculus, the median effective dose (ED50) was above 10 mg/kg.
Taken in the same sequence, the figures for `O=C1Cc2cc3c(cc2C(c2ccc([N+](=O)[O-])cc2)=NN1)OCO3` were 56 µM and above 10 mg/kg.
As for `O=C1Cc2cc3c(cc2C(c2ccccc2)=NN1)OCO3`, the IC50 in the experiment listed under Rattus norvegicus is 21 µM. Moreover, the 50% effective dose (ED50) in the experiment on Mus musculus amounted to 12.9 mg/kg.
Consider `Cc1ccc(C2=NNC(=O)Cc3cc4c(cc32)OCO4)cc1`, for which, in the experiment filed under Rattus norvegicus, the IC50 turned out to be 15 µM. This compound also yielded an ED50 in the experiment with Mus musculus of 16 mg/kg.
